Test [1] in a line: Binding affinity for rat serotonin 5-HT1A receptor using [3H]8-OH-DPAT as radioligand expressed in CHO cells. The test is classed as cell-based. The essentials: (§1)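 In vitro radioligand binding on cloned receptors. For 5-HT7, cloned rat receptor expressed in Sf9 cells was labeled with [3H]5-HT. For 5-HT1A, cloned receptor expressed in CHO cells was labeled with [3H]8-OH-DPAT.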

Test [2] deals with 5-hydroxytryptamine receptor 7 (Rattus norvegicus, UniProt P32305). The experiment in a line: Binding affinity for rat serotonin 5-HT7 receptor expressed in Sf9 cells using [3H]5-HT radioligand. The essentials: as §1
Sequence of 5-hydroxytryptamine receptor 7 (P32305 whole entry): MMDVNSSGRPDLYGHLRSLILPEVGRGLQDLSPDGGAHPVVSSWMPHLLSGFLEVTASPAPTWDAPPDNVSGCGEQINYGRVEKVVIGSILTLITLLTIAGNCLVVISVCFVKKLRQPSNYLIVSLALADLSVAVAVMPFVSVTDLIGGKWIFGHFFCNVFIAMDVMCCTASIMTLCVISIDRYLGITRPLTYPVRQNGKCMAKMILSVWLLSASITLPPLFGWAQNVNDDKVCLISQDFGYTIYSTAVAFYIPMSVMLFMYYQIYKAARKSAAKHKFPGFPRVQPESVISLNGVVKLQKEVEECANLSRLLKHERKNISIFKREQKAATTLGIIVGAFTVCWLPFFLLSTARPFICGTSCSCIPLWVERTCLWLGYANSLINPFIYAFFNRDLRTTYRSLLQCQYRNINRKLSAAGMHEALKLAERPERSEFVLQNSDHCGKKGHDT
The species entered for a further test is Rattus norvegicus. In words: Ratio of binding affinity for serotonin 5-HT1A to serotonin 5-HT7.
Test [3] addresses 5-hydroxytryptamine receptor 7 (Rattus norvegicus) (UniProt P32305). The experiment in a line: Efficacy at the 5-HT7 receptor by measuring its effect on cAMP production in CHO cells. It is filed as functional, cell-based. A general note: Cyclic AMP is a second messenger, typically raised through Gs and lowered through Gi signalling.

SMILES strings stand for the structures. pKi: −log10 of the molar value.

Results on 8 molecules are retold here after ChEMBL document CHEMBL1144298, “Novel 3-aminochromans as potential pharmacological tools for the serotonin 5-HT(7) receptor” (Bioorg Med Chem Lett, 2005).

Usually pKi stands for −log10 of the Ki, conventionally taken in molar units. Low readings indicate a large Ki, high ones a small Ki.

Sequence of 5-hydroxytryptamine receptor 7 (Rattus norvegicus) (P32305 whole entry): as above

With `O=S(=O)(c1ccc2cc[nH]c2c1)N1CCC[C@@H]1CCN1CCC(Oc2ccc(Cl)cc2)CC1`, the pKi is 6.25 in test [1] and 8.70 in test [2]. The Ratio in the test filed under Rattus norvegicus is 282. Also, in test [3] (filed as antagonist), the Efficacy entry was “Antagonist”.
`CCCN(CCC)[C@H]1COc2c(cccc2-c2c(OC)cccc2OC)C1` showed a negative-log Ki (pKi) in test [1] of 6.76. Further, the Ratio in the test filed under Rattus norvegicus stood at 27.
For `CN(C)[C@@H]1COc2ccc(-c3ccccc3)cc2C1`, the pKi in test [2] was under 6.00.
For the molecule `COc1c(-c2ccc3c(c2)C[C@H](N(C)C)CO3)ccc2ccccc12`, the pKi in test [1] is 6.23; in test [2], 7.12. Also, the Ratio in the test listed under Rattus norvegicus was 8.
Take `COc1cccc(OC)c1-c1ccc2c(c1)C[C@H](N(C)C)CO2`: in test [2], the pKi is 6.44.
For `COc1cccc(OC)c1-c1cccc2c1OC[C@@H](N(C)C)C2`, the pKi is under 6.00 in test [1] and 8.28 in test [2]. Moreover, in the test filed under Rattus norvegicus, the Ratio is over 189. The Efficacy in test [3] was 28%.
Regarding `CN(C)[C@@H]1COc2ccc(-c3c(O)cccc3O)cc2C1`, the pKi in test [2] is under 6.00.
As to `Cc1cccc(C)c1-c1ccc2c(c1)C[C@H](N(C)C)CO2`, the pKi in test [1] was 7.12; in test [2], 7.87. Moreover, the Ratio in the test filed under Rattus norvegicus came out at 6. In test [3], the Efficacy worked out at 76%.
